From ChEMBL document CHEMBL1782040, “Exceptionally fast uptake and metabolism of cyanidin 3-glucoside by rat kidneys and liver” (J Nat Prod, 2011)

Legend:
Kidney [1] = assay: Drug uptake in Wistar rat kidney assessed by assuming kidney mass was 2.4 gram at 0.67 umol, iv after 15 mins by mass spectrometry analysis; type: ADME, organism-based; conditions: in vivo, 0.25 h
Outline: (§1)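 Cyanidin 3-glucoside in saline was given as one iliac-vein injection (0.67 μmol) to fasting, anaesthetized rats, which were killed at 15 s, 1, 5 or 15 min. Kidneys were homogenized, extracted in methanol, cleaned up by SPE and analysed by LC-MS/MS.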

[2] = Drug uptake in Wistar rat kidney at 0.67 umol, iv after 15 mins by mass spectrometry analysis; type: ADME, organism-based; conditions: read-out: Drug uptake; outline: as §1
Nucleic Acid [3] = assay: Ratio of drug uptake in kidney to liver in Wistar rat assessed as level at 0.67 umol, iv by mass spectrometry analysis; conditions: in vivo
[4] = Metabolic stability in Wistar rat assessed as parent compound level in bile at 0.67 umol, iv after 15 mins by mass spectrometry analysis; type: ADME, organism-based; conditions: in vivo, 0.25 h
Outline: (§2)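 Fasted, anaesthetized rats received the anthocyanin in saline as a 0.67 μmol iliac-vein bolus (76 μM in plasma). They were sacrificed at 15 s, 1, 5 or 15 min, and plasma, kidneys, liver, urine and bile were collected. Anthocyanins were methanol-extracted, SPE-cleaned and quantified by MS (tandem MS for trace metabolites), then corrected for recovery measured on spiked blood, homogenates and urine. Amounts assume 8.8 mL plasma, 2.4 g kidney and 7.0 g liver, with urine and bile volumes measured.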

Nucleic Acid [5] = assay: Ratio of drug uptake in kidney to liver in Wistar rat assessed as cyanidin 3-glucoside level at 0.67 umol, iv after 15 mins by mass spectrometry analysis; conditions: in vivo, 0.25 h
[6] = Elimination rate constant in Wistar rat plasma at 0.67 umol, iv; type: ADME, cell-free
Outline: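 Rats received a 0.67 μmol iliac-vein bolus in saline under anaesthesia. Plasma amounts (nmol) at 15 s, 1, 5 and 15 min were obtained by recovery-corrected MS and fitted to y = y0 + a·e^(−kt). k is the first-order elimination constant, y0 the steady-state amount, and a the extrapolated t0 amount minus y0.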

[7] = Drug uptake in Wistar rat plasma at 0.67 umol, iv after 0.25 mins by mass spectrometry analysis; type: ADME, organism-based; outline: as §2
Kidney [8] = assay: Metabolic stability in Wistar rat assessed as parent compound level in kidney at 0.67 umol, iv after 0.25 mins by mass spectrometry analysis; type: ADME, organism-based; conditions: in vivo, 15 s; outline: as §2
[9] = Drug uptake in Wistar rat liver at 0.67 umol, iv after 0.25 mins by mass spectrometry analysis; type: ADME, organism-based; conditions: read-out: Drug uptake; outline: as §2
[10] = Drug uptake in Wistar rat bile assessed by assuming plasma volume was 8.8 mL at 0.67 umol, iv after 15 mins by mass spectrometry analysis; type: ADME, organism-based; conditions: in vivo, 0.25 h
[11] = Drug uptake in Wistar rat kidney at 0.67 umol, iv after 0.25 mins by mass spectrometry analysis; type: ADME, organism-based; conditions: read-out: Drug uptake; outline: as §1
[12] = Drug uptake in Wistar rat kidney at 0.67 umol, iv after 5 mins by mass spectrometry analysis; type: ADME, organism-based; conditions: read-out: Drug uptake; outline: as §1
Plasma [13] = assay: Metabolic stability in Wistar rat assessed as parent compound level in plasma at 0.67 umol, iv after 5 mins by mass spectrometry analysis; type: ADME, organism-based; conditions: in vivo; outline: as §2
Kidney [14] = assay: Metabolic stability in Wistar rat assessed as parent compound level in kidney at 0.67 umol, iv after 1 min by mass spectrometry analysis; type: ADME, organism-based; conditions: in vivo; outline: as §2
Plasma [15] = assay: Metabolic stability in Wistar rat assessed as parent compound level in plasma at 0.67 umol, iv after 15 mins by mass spectrometry analysis; type: ADME, organism-based; conditions: in vivo, 0.25 h; outline: as §2
[16] = Drug uptake in Wistar rat bile at 0.67 umol, iv after 15 mins by mass spectrometry analysis; type: ADME, organism-based; conditions: read-out: Drug uptake
Outline: (§3)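 Cyanidin 3-glucoside in saline was injected into the iliac vein of fasting, anaesthetized rats (0.67 μmol; 76 μM in plasma). Urine and bile were collected to 15 min, and their volumes were measured. Anthocyanin levels were measured by LC-MS and corrected for recovery from spiked standards. Amounts are given per collected volume (n = 9 urine, n = 4 bile).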

[17] = Drug uptake in Wistar rat liver at 0.67 umol, iv after 1 min by mass spectrometry analysis; type: ADME, organism-based; conditions: read-out: Drug uptake; outline: as §2
Kidney [18] = assay: Drug uptake in Wistar rat kidney assessed by assuming kidney mass was 2.4 gram at 0.67 umol, iv after 5 mins by mass spectrometry analysis; type: ADME, organism-based; conditions: in vivo; outline: as §1
[19] = Metabolic stability in Wistar rat assessed as parent compound level in urine at 0.67 umol, iv after 15 mins by mass spectrometry analysis; type: ADME, organism-based; conditions: in vivo, 0.25 h; outline: as §2
Kidney [20] = assay: Drug uptake in Wistar rat kidney assessed by assuming kidney mass was 2.4 gram at 0.67 umol, iv after 1 min by mass spectrometry analysis; type: ADME, organism-based; conditions: in vivo; outline: as §1
[21] = Drug uptake in Wistar rat plasma at 0.67 umol, iv after 15 mins by mass spectrometry analysis; type: ADME, organism-based; outline: as §2
Liver [22] = assay: Metabolic stability in Wistar rat assessed as parent compound level in liver at 0.67 umol, iv after 1 min by mass spectrometry analysis; type: ADME, organism-based; conditions: in vivo; outline: as §2
Nucleic Acid [23] = assay: Ratio of drug uptake in urine to kidney in Wistar rat at 0.67 umol, iv after 15 mins by mass spectrometry analysis; type: ADME, organism-based; conditions: in vivo, 0.25 h
Outline: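 Fasting anaesthetized rats got 0.67 μmol anthocyanin in saline into the iliac vein (about 76 μM in plasma) and were killed at 15 min. Urine (volume measured) and kidneys (2.4 g assumed) were extracted in methanol and cleaned by SPE. Analytes were quantified by LC-tandem MS, corrected for recovery from spiked matrices, n = 9 rats.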

Nucleic Acid [24] = assay: Ratio of drug uptake in bile to liver in Wistar rat at 0.67 umol, iv after 15 mins by mass spectrometry analysis; type: ADME, organism-based; conditions: in vivo, 0.25 h
Kidney [25] = assay: Drug uptake in Wistar rat kidney assessed by assuming kidney mass was 2.4 gram at 0.67 umol, iv after 0.25 mins by mass spectrometry analysis; type: ADME, organism-based; conditions: in vivo, 15 s; outline: as §1
Liver [26] = assay: Drug uptake in Wistar rat liver assessed by assuming liver mass was 7 grams at 0.67 umol, iv after 1 min by mass spectrometry analysis; type: ADME, organism-based; conditions: in vivo; outline: as §2
[27] = Drug uptake in Wistar rat liver at 0.67 umol, iv after 5 mins by mass spectrometry analysis; type: ADME, organism-based; conditions: read-out: Drug uptake; outline: as §2
Liver [28] = assay: Metabolic stability in Wistar rat assessed as parent compound level in liver at 0.67 umol, iv after 5 mins by mass spectrometry analysis; type: ADME, organism-based; conditions: in vivo; outline: as §2
[29] = Drug uptake in Wistar rat liver at 0.67 umol, iv after 15 mins by mass spectrometry analysis; type: ADME, organism-based; conditions: read-out: Drug uptake; outline: as §2
Kidney [30] = assay: Metabolic stability in Wistar rat assessed as parent compound level in kidney at 0.67 umol, iv after 15 mins by mass spectrometry analysis; type: ADME, organism-based; conditions: in vivo, 0.25 h; outline: as §2
[31] = Drug uptake in Wistar rat urine assessed by assuming plasma volume was 8.8 mL at 0.67 umol, iv after 15 mins by mass spectrometry analysis; type: ADME, organism-based; conditions: in vivo, 0.25 h; outline: as §2
[32] = Drug excretion in Wistar rat bile at 0.67 umol, iv after 15 mins by mass spectrometry analysis; type: ADME, organism-based; conditions: read-out: Activity; outline: as §3
[33] = Drug uptake in Wistar rat urine at 0.67 umol, iv after 15 mins by mass spectrometry analysis; type: ADME, organism-based; conditions: read-out: Drug uptake; outline: as §2
Liver [34] = assay: Drug uptake in Wistar rat liver assessed by assuming liver mass was 7 grams at 0.67 umol, iv after 15 mins by mass spectrometry analysis; type: ADME, organism-based; conditions: in vivo, 0.25 h; outline: as §2
[35] = Drug uptake in Wistar rat plasma at 0.67 umol, iv after 5 mins by mass spectrometry analysis; type: ADME, organism-based; outline: as §2
Plasma [36] = assay: Metabolic stability in Wistar rat assessed as parent compound level in plasma at 0.67 umol, iv after 0.25 mins by mass spectrometry analysis; type: ADME, organism-based; conditions: in vivo, 15 s; outline: as §2
Plasma [37] = assay: Metabolic stability in Wistar rat assessed as parent compound level in plasma at 0.67 umol, iv after 1 min by mass spectrometry analysis; type: ADME, organism-based; conditions: in vivo; outline: as §2
[38] = Drug excretion in Wistar rat urine at 0.67 umol, iv after 15 mins by mass spectrometry analysis; type: ADME, organism-based; conditions: read-out: Activity; outline: as §3
Kidney [39] = assay: Metabolic stability in Wistar rat assessed as parent compound level in kidney at 0.67 umol, iv after 5 mins by mass spectrometry analysis; type: ADME, organism-based; conditions: in vivo; outline: as §2
[40] = Drug uptake in Wistar rat plasma at 0.67 umol, iv after 1 min by mass spectrometry analysis; type: ADME, organism-based; outline: as §2
Liver [41] = assay: Drug uptake in Wistar rat liver assessed by assuming liver mass was 7 grams at 0.67 umol, iv after 5 mins by mass spectrometry analysis; type: ADME, organism-based; conditions: in vivo; outline: as §2
Liver [42] = assay: Metabolic stability in Wistar rat assessed as parent compound level in liver at 0.67 umol, iv after 15 mins by mass spectrometry analysis; type: ADME, organism-based; conditions: in vivo, 0.25 h; outline: as §2
Liver [43] = assay: Drug uptake in Wistar rat liver assessed by assuming liver mass was 7 grams at 0.67 umol, iv after 0.25 mins by mass spectrometry analysis; type: ADME, organism-based; conditions: in vivo, 15 s
Outline: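 Fasting, anaesthetized rats received cyanidin 3-glucoside in saline into the iliac vein (0.67 μmol) and were killed at 15 s, 1, 5 or 15 min. Liver homogenates were methanol-extracted, cleaned up by SPE and quantified by LC-MS/MS.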

Liver [44] = assay: Metabolic stability in Wistar rat assessed as parent compound level in liver at 0.67 umol, iv after 0.25 mins by mass spectrometry analysis; type: ADME, organism-based; conditions: in vivo, 15 s; outline: as §2
[45] = Drug uptake in Wistar rat kidney at 0.67 umol, iv after 1 min by mass spectrometry analysis; type: ADME, organism-based; conditions: read-out: Drug uptake; outline: as §1

Compound `OC[C@H]1O[C@@H](Oc2cc3c(O)cc(O)cc3[o+]c2-c2ccc(O)c(O)c2)[C@H](O)[C@@H](O)[C@@H]1O` [KUROMANIN] has a Drug uptake (Kidney [1]) of 10.6 nmol, a concentration at 0.25 h [2] of 4.4 µM and a Ratio (Nucleic Acid [3]) of 12. The Stability [4] was 58.9 nmol, the Ratio (Nucleic Acid [5]) was 37 and the k el [6] was 0.0317 s⁻¹. It also gave a concentration at 15 s [7] of 18.2 µM, a Stability (Kidney [8]) of 73.1 nmol and a concentration at 15 s [9] of 0.4 µM. It also gave a Drug uptake [10] of 0.4 nmol, a concentration at 15 s [11] of 11.3 µM and a concentration at 5 min [12] of 4.5 µM. For the same compound, the Stability (Plasma [13]) was 17.2 nmol, the Stability (Kidney [14]) was 130.8 nmol and the Stability (Plasma [15]) was 19.7 nmol. It also gave a concentration at 0.25 h [16] of 2.3 µM, a concentration at 1 min [17] of 0.4 µM and a Drug uptake (Kidney [18]) of 10.7 nmol. For the same compound, the Stability [19] was 141 nmol, the Drug uptake (Kidney [20]) was 29.8 nmol and the concentration at 0.25 h [21] was 1.6 µM. It also gave a Stability (Liver [22]) of 84.4 nmol, a Ratio (Nucleic Acid [23]) of 71.9 and a Ratio (Nucleic Acid [24]) of 34.2. For the same compound, the Drug uptake (Kidney [25]) was 27.1 nmol, the Drug uptake (Liver [26]) was 2.5 nmol and the concentration at 5 min [27] was 0.02 µM. For the same compound, the Stability (Liver [28]) was 34.6 nmol, the concentration at 0.25 h [29] was 0.1 µM and the Stability (Kidney [30]) was 62.7 nmol. For the same compound, the Drug uptake [31] was 41.3 nmol, the dose excreted at 0.25 h [32] was < 0.1% and the concentration at 0.25 h [33] was 317 µM. It also gave a Drug uptake (Liver [34]) of 0.4 nmol, a concentration at 5 min [35] of 1.6 µM and a Stability (Plasma [36]) of 171.2 nmol. The Stability (Plasma [37]) was 55.8 nmol, the dose excreted at 0.25 h [38] was 6.2% and the Stability (Kidney [39]) was 52 nmol. It also gave a concentration at 1 min [40] of 5.7 µM, a Drug uptake (Liver [41]) of 0.1 nmol and a Stability (Liver [42]) of 32.3 nmol. The Drug uptake (Liver [43]) was 2.5 nmol, the Stability (Liver [44]) was 43.6 nmol and the concentration at 1 min [45] was 12.4 µM.
